Like-named read-outs stand apart in the source and are kept apart here.

In one series the test system is MCF7/ADR xenografts. The series can be described thus: In vivo antitumor efficacy in MCF7/ADR xenografts. Also noted: species or system BALB/c nude mice. The conditions noted are these: tail vein every 3 days five times, n=6.
The test system of series [1] is MCF7/ADR (Dox-resistant) cells. The series can be described thus: CCK-8 cytotoxicity assay in MCF7/ADR cells. Type of series: cell-based, human. Particulars: for IC50: read-out: IC50 of Dox or equivalent NLS-Dox, MCF7/ADR cells, CCK-8, mean ± SD (n=5). A digest of the protocol:
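CCK-8 assay in MCF7 and MCF7/ADR cells (Dox withdrawn from resistant line 1 week prior). Cells seeded at 0.5×10^4/well, grown overnight, then exposed to a concentration range for 48 or 96 h. CCK-8 was added for 1 h at 37°C and A450 read. Viability = (Asample−Ablank)/(Anon-treated−Ablank)×100%. n=5.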
(In general: Tetrazolium assays rely on reduction of a dye to a coloured formazan, in cell work by metabolically active cells.)

The test system of the next series is MCF7/ADR cells. The series can be described thus: Annexin V-FITC/propidium iodide apoptosis assay by flow cytometry. Particulars: 48 hours of incubation, Dox 20 μM. Type of series: cell-based, human. An outline of the steps: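 MCF7/ADR cells (DMEM, 10% FBS; resistance kept with 1 μg/mL Dox, withdrawn 1 week before use) seeded at 10^5 cells/well and left 24 h. Treated with free Dox or nanoparticles (Dox 20 μM and/or anti-miR21 213.3 nM) for 48 h. Cells were washed, trypsinised, and stained with annexin V–FITC/PI for 15 min at room temperature in the dark, then analysed by flow cytometry. Untreated cells served as blanks; three repeats.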
For orientation: In flow cytometry, cells or beads pass a laser one at a time.

Usually IC50 stands for the midpoint of a concentration-inhibition curve. For the molecule `COc1cccc2c1C(=O)c1c(O)c3c(c(O)c1C2=O)C[C@@](O)(C(=O)CO)C[C@@H]3O[C@H]1C[C@H](N)[C@H](O)[C@H](C)O1` [Free Dox, doxorubicin], the “effect on growth of MCF7/ADR xenografts” value with MCF7/ADR xenografts (free Dox 7.6 mg/kg) was “slight inhibitory effect”. Also, the “body weight change of tumor-bearing mice” value in the series on MCF7/ADR xenografts (measured for 3 weeks) was “significant weight loss”. For the same molecule, the “IC50 in MCF7/ADR cells relative to parent MCF7 cells” value in series [1] (48 hours incubation) was “over 20 fold”. In addition, the 50% inhibitory concentration (IC50) in series [1] (48 hours) was 49.4 ± 2.58 µM; in series [1] (96 hours), 30 ± 1.46 µM. This molecule had an apoptotic cells in the series on MCF7/ADR cells of 10.75%.
